Measured values taken from PMC7117380 (Veterinary Microbiology, 2017).

Key:
PRRSV 3CLSP (nsp4) = molecular target: T1, PRRSV 3CLSP (nsp4) (Porcine reproductive and respiratory syndrome virus, UniProt A1E8J1); assay: FRET assay of PRRSV 3CLSP; assay type: biochemical
T1 sequence (A1E8J1 1780-1983): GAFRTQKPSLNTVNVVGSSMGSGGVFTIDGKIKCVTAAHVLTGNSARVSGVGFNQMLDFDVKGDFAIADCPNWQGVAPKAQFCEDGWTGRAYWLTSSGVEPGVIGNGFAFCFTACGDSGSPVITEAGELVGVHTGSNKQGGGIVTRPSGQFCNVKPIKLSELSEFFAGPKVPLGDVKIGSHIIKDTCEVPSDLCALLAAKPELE

PEDV 3CL protease (nsp5) = molecular target: T2, PEDV 3CL protease (nsp5) (Porcine epidemic diarrhea virus, UniProt P0C6Y4); assay: FRET assay of PEDV 3CL protease; assay type: biochemical
T2 sequence (P0C6Y4 2998-3299 limits assumed): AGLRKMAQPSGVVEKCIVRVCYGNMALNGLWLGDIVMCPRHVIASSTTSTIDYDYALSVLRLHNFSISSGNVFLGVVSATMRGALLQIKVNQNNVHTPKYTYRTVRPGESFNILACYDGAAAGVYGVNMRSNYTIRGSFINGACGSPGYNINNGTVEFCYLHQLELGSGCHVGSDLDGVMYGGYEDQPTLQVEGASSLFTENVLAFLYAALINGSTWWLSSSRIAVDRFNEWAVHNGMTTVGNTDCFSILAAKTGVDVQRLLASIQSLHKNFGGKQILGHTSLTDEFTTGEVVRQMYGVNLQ
In short: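 The assay used purified PEDV nsp5 (3CL protease) at 0.25 μM final and substrate Dabcyl-YNSTLQ↓AGLRKM-E-Edans at 10 μM. Test compound (6.25–500 μM) was preincubated with enzyme for 20 min at 37 °C, then incubated with substrate for 60 min at 37 °C. Fluorescence was read at ex 340/em 485, minus a no-protease background. Inhibition % came from the 60–0 min RFU change against control, and IC50 from nonlinear regression of triplicate runs.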

in vitro = assay type: cell-based; conditions: African green monkey
Cell viability assay = assay type: cell-based; conditions: African green monkey, Vero cells
In short: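 Confluent Vero cells in DMEM with 10% FBS at 37 °C, 5% CO2 were exposed to test compound at 50–500 μM for 72 h, with 0.1% DMSO as control. Viability was read by CellTiter-Glo luminescence. CC50 was fitted in GraphPad Prism from triplicate experiments (±SD).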

[1] = test system: PRRSV (HP-PRRSV WUH3 strain); assay: TCID50 assay for PRRSV replication in MARC-145 cells; assay type: cell-based, porcine reproductive and respiratory syndrome virus; conditions: for Inhibition of PRRSV infection: 100 μM
[2] = test system: PRRSV nucleocapsid (N) protein; assay: Western blot of PRRSV nucleocapsid; assay type: cell-based, porcine reproductive and respiratory syndrome virus; conditions: MARC-145 cells; for PRRSV N protein detection (western blot): 100 μM; for PRRSV N protein level (western blot), dose response: 6.25–200 μM, 36 h
[3] = test system: PEDV nucleocapsid (N) protein; assay: Western blot of PEDV nucleocapsid; assay type: cell-based, porcine epidemic diarrhea virus; conditions: Vero cells
PEDV (FJZZ strain) = assay: TCID50 assay for PEDV replication in Vero cells; assay type: cell-based, porcine epidemic diarrhea virus
EAV 3CLSP (nsp4) = molecular target: T3, EAV 3CLSP (nsp4) (Equine arteritis virus, UniProt P19811); assay: FRET assay of EAV 3CLSP; assay type: biochemical; conditions: 1 μM substrate, 12.5-500 μM compound
T3 sequence (P19811 1065-1268 limits assumed): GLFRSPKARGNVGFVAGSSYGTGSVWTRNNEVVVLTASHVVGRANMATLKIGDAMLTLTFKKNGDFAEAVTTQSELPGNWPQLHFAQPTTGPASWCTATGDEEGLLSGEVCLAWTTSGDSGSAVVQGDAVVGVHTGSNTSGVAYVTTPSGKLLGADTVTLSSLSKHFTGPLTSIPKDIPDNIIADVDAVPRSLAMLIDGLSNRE

| Structure (SMILES) | IC50 (PRRSV 3CLSP (nsp4)) | IC50 (PEDV 3CL protease (nsp5)) | CC50 (in vitro) | CC50 at 72 h (Cell viability assay) | Inhibition of PRRSV infection [1] | PRRSV N protein detection (western blot) [2] | PRRSV N protein level (western blot), dose response [2] | PEDV N protein level (western blot), dose response [3] | viability at 72 h, 500 µM (in vitro) | Suppression of PRRSV replication (western blot) [2] | PRRSV-3CLpro SI values (selectivity index) ([1]; PRRSV) | PEDV-3CLpro SI values (selectivity index) (PEDV (FJZZ strain)) | Protease activity of EAV 3CLSP (EAV 3CLSP (nsp4)) |
| --- | --- | --- | --- | --- | --- | --- | --- | --- | --- | --- | --- | --- | --- |
| Cc1ccc(C(=O)c2ccc(O)cc2O)cc1 [Compound 2, (2,4-dihydroxyphenyl) (4-methylphenyl)methanone] | 144 µM | 37.8 µM | 480 µM | > 500 µM | strongly inhibited PRRSV infection | no viral N protein was detectable | decreased | decreased | – | – | – | – | – |
| CC1CCN(c2ncnc3ccccc23)CC1 [Compound 5, 4-(4-methylpiperidin-1-yl)quinazoline] | 173 µM | – | > 500 µM | – | – | – | decreased | – | > 60% | – | – | – | – |
| Cc1ccncc1 [Compound 4, 4-methylpyridine] | 148 µM | > 500 µM | – | – | – | – | – | – | – | did not substantially suppress PRRSV replication | – | – | – |
| Cc1cccc(C)c1C(=O)c1ccc(O)cc1O [Compound 3, (2,4-dihydroxyphenyl)(2,6-dimethylphenyl)methanone] | 116 µM | 23.4 µM | 483 µM | > 500 µM | strongly inhibited PRRSV infection | no viral N protein was detectable | decreased | decreased | – | – | ~8.5 | ~9.02 | inhibited |
